In ChEMBL document CHEMBL4325846, “An investigation on 4-thiazolidinone derivatives as dual inhibitors of aldose reductase and protein tyrosine phosphatase 1B, in the search for potential agents for the treatment of type 2 diabetes mellitus and its complications” (Bioorg Med Chem Lett, 2018):
Activity calls are given as the source filed them. No cut-off for these calls is given here.

Columns and labels:
[1] = molecular target: T1, Aldo-keto reductase family 1 member B1 (Homo sapiens, UniProt P15121); test: Uncompetitive inhibition of human recombinant aldose reductase expressed in Escherichia coli BL21(DE3)pLysS assessed as dissociation constant of enzyme-inhibitor-substrate complex using L-idose as substrate by Morrison's plot analysis
Summary of the method: (§1)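 Purified human AR (7 mU) activity was measured across inhibitor concentrations at L-idose 2.1, 3.1, 4.1, 8.3 and 16.6 mM. Data were fitted to the Morrison equation to give Ki app at each substrate level. Ki app versus substrate was then fitted by nonlinear regression to a general tight-binding inhibition model.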

[2] = molecular target: T1, Aldo-keto reductase family 1 member B1; test: Reversible inhibition of human recombinant aldose reductase expressed in Escherichia coli BL21(DE3)pLysS assessed as enzyme activity recovery at 0.25 to 2 uM using L-idose as substrate relative to control; design: scale not given: the % may be the effect or the level left
[3] = molecular target: T1, Aldo-keto reductase family 1 member B1; test: Inhibition of human recombinant aldose reductase expressed in Escherichia coli BL21 (DE3) pLysS assessed as reduction in NADPH oxidation using L-idose as substrate
[4] = molecular target: T2, Tyrosine-protein phosphatase non-receptor type 1 (Homo sapiens, UniProt P18031); test: Inhibition of human full-length GST-fused PTP1B expressed in bacterial expression system using pNPP as substrate
T2 sequence (P18031 whole entry): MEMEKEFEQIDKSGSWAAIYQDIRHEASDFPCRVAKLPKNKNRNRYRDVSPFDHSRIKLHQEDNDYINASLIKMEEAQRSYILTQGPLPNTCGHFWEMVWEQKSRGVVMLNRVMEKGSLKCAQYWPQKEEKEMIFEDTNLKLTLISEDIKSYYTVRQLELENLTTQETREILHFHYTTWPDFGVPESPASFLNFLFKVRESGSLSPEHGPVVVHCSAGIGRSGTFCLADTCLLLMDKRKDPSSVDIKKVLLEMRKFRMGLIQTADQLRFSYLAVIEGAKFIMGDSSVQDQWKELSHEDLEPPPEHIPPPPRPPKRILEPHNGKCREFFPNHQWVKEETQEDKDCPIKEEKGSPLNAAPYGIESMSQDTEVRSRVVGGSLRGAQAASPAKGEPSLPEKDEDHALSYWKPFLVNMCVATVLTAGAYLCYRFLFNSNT
Summary of the method: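 Human recombinant PTP1B activity measured with p-nitrophenyl phosphate as substrate and sodium metavanadate as reference inhibitor. IC50 values are reported as mean ± S.E.M.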

[5] = molecular target: T2, Tyrosine-protein phosphatase non-receptor type 1; test: Non-competitive inhibition of human full-length GST-fused PTP1B expressed in bacterial expression system assessed as dissociation constant of enzyme-inhibitor-substrate complex using pNPP as substrate by Michaelis-Menten plot analysis
Summary of the method: (§2)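 Human recombinant PTP1B with pNPP, rates measured over varied substrate levels at inhibitor 0–30 µM (steps of 10 µM, or 0/3/6/9 µM). Double-reciprocal plots were drawn, and secondary plots of Km/Vmax versus inhibitor concentration were used. Data are mean ± S.E.M. (n = 3).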

[6] = molecular target: T1, Aldo-keto reductase family 1 member B1; test: Uncompetitive inhibition of human recombinant aldose reductase expressed in Escherichia coli BL21(DE3)pLysS assessed as dissociation constant of enzyme-inhibitor complex using L-idose as substrate by Morrison's plot analysis; summary of the method: as §1
[7] = molecular target: T3, Tyrosine-protein phosphatase non-receptor type 1 (Homo sapiens) (UniProt P18031); test: Reversible inhibition of human full-length GST-fused PTP1B expressed in bacterial expression system using pNPP as substrate after 60 mins
T3 sequence (whole entry): T2 sequence (P18031 whole entry)
Summary of the method: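 PTP1B was preincubated with a saturating inhibitor concentration for 60 min at 37°C. The mixture was then diluted in assay buffer and residual pNPP-hydrolysing activity was measured.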

[8] = molecular target: T2, Tyrosine-protein phosphatase non-receptor type 1; test: Non-competitive inhibition of human full-length GST-fused PTP1B expressed in bacterial expression system assessed as dissociation constant of enzyme-inhibitor complex using pNPP as substrate by Michaelis-Menten plot analysis; summary of the method: as §2
[9] = molecular target: T3, Tyrosine-protein phosphatase non-receptor type 1 (Homo sapiens); test: Inhibition of human full-length GST-fused PTP1B expressed in bacterial expression system at 300 uM using pNPP as substrate relative to control
[10] = molecular target: T2, Tyrosine-protein phosphatase non-receptor type 1; test: Mixed non-competitive inhibition of human full-length GST-fused PTP1B expressed in bacterial expression system assessed as assessed as dissociation constant of enzyme-inhibitor complex using pNPP as substrate by double reciprocal plot analysis
Summary of the method: (§3)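 Human recombinant PTP1B with pNPP. Rates were measured over varied substrate levels at inhibitor 0, 2, 4 and 6 µM. […] Data are mean ± S.E.M. (n = 3).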

[11] = molecular target: T2, Tyrosine-protein phosphatase non-receptor type 1; test: Mixed non-competitive inhibition of human full-length GST-fused PTP1B expressed in bacterial expression system assessed as assessed as dissociation constant of enzyme-inhibitor-substrate complex using pNPP as substrate by double reciprocal plot analysis; summary of the method: as §3

IC50 [3] [µM] | IC50 [4] [µM] | SMILES | further results
0.056 | 32.5 | O=C(O)CN1C(=O)/C(=C/c2cccc(OCCc3ccccc3)c2)SC1=S | Ki [1]: 0.0062 µM; Activity [2]: 70%; Ki [5]: 12 µM; Ki [6]: > 0.3 µM; inhibition [7]: Active; Ki [8]: 12 µM
0.364 | 63.8 | O=C(O)CN1C(=O)S/C(=C\c2ccc(OCCc3ccccc3)cc2)C1=O | –
0.276 | 12.4 | O=C(O)CN1C(=O)S/C(=C\c2cccc(OCCc3ccccc3)c2)C1=O | Ki [1]: 0.016 µM; Activity [2]: 70%; Ki [5]: 13.1 µM; Ki [6]: > 0.5 µM; inhibition [7]: Active; Ki [8]: 13.1 µM
0.078 | – | COc1cccc(/C=C2\SC(=S)N(CC(=O)O)C2=O)c1 | –
0.025 | 86.8 | O=C(O)CN1C(=O)/C(=C/c2cccc(Oc3ccccc3)c2)SC1=S | –
0.04 | 54.1 | COc1cc(/C=C2\SC(=S)N(CC(=O)O)C2=O)ccc1OCc1ccccc1 | –
0.104 | 49.4 | O=C(O)CN1C(=O)/C(=C/c2ccc(OCCc3ccccc3)cc2)SC1=S | –
0.323 | 151 | COc1cc(/C=C2\SC(=O)N(CC(=O)O)C2=O)ccc1OCc1ccccc1 | –
0.125 | 171 | O=C(O)CN1C(=O)/C(=C/C=C/c2ccccc2)SC1=S | –
0.194 | – | NC(=O)COc1ccc(/C=C2\SC(=S)N(CC(=O)O)C2=O)cc1 | inhibition [9]: 10%
1.41 | 10.6 | COc1cc(/C=C2\S/C(=N\c3ccccc3)N(CC(=O)O)C2=O)ccc1OCc1ccccc1 | Ki [10]: 7.6 µM; Ki [11]: 40.6 µM
0.228 | 378 | COc1cc(/C=C2\SC(=S)N(CC(=O)O)C2=O)ccc1OCC(N)=O | –
0.06 | 63.9 | O=C(O)CN1C(=O)/C(=C/c2ccc(Oc3ccccc3)cc2)SC1=S | –
0.053 | 43.1 | O=C(O)CN1C(=O)/C(=C/c2cccc(OCc3ccccc3)c2)SC1=S | –
0.052 | 56 | O=C(O)CN1C(=O)/C(=C/c2ccc(OCc3ccccc3)cc2)SC1=S | –
0.064 | 716 | NC(=O)COc1cccc(/C=C2\SC(=S)N(CC(=O)O)C2=O)c1 | –
0.139 | 679 | COc1ccc(/C=C2\SC(=S)N(CC(=O)O)C2=O)cc1OCC(N)=O | –
